We go through six compounds from ChEMBL document CHEMBL3774374, “The Effect of Small Molecules on Sterol Homeostasis: Measuring 7-Dehydrocholesterol in Dhcr7-Deficient Neuro2a Cells and Human Fibroblasts” (J Med Chem, 2016).

Active and inactive are the calls of the source. No cut-off for these calls is given here.

Data set [1] relates to N2a. Nature of the data set: Increase in lanosterol levels in Dhcr7-deficient mouse Neuro2a cells at 1 uM by LC-MS analysis. It is filed as functional, cell-based. In outline:
(§1)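 Dhcr7-deficient Neuro2a cells (13000/well, 0.5% FBS medium) on predeposited compound, 24 h at 37 °C. Hoechst-stained and imaged to count cells. Lysed in methanol containing isotope-labelled sterol standards, derivatized with PTAD 20 min at RT, then isocratic C18 UPLC-MS/SRM. Remaining extract silylated with BSTFA for GC-MS, quantified against d7-cholesterol. Follow-up runs in triplicate.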

Data set [2] has as its system Fibroblast. The experiment in a line: Increase in lanosterol levels in human SLOS fibroblasts at 1 uM by LC-MS/GC-MS analysis. The data set is classed as functional, cell-based. In outline:
(§2)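 SLOS patient skin fibroblasts (passage 8–20) grown in 96-well plates in delipidated serum with compound for 5 days; three different SLOS lines. Sterols quantified by PTAD-derivatized UPLC-MS plus GC-MS; 7-DHC expressed as percentage of untreated cells.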

Data set [3] deals with T1, Delta(24)-sterol reductase (Mus musculus) (UniProt Q8VCH6).
T1 sequence (whole entry): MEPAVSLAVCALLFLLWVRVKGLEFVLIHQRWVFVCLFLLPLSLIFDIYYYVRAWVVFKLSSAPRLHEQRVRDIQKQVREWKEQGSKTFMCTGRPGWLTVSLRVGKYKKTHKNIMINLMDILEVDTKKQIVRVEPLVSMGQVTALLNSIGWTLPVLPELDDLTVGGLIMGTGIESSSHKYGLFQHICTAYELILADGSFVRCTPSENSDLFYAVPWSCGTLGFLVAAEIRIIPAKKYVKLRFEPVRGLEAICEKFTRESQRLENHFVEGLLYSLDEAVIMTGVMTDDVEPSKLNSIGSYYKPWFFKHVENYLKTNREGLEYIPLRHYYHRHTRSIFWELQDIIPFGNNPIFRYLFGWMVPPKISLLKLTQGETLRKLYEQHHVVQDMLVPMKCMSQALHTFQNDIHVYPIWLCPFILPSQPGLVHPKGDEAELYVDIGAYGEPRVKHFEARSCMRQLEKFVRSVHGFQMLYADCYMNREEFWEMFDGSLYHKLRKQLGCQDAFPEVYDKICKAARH
Nature of the data set: Inhibition of DR24 in Dhcr7-deficient mouse Neuro2a cells assessed as decrease in 7-DHC levels at 1 uM by LC-MS/GC-MS analysis. The data set is classed as cell-based. The gist of the method: as §1

Data set [4] has as its system N2a. The experiment in a line: Change in cholesterol level in Dhcr7-deficient mouse Neuro2a cells at 100 nM by LC-MS/GC-MS analysis. The data set is classed as functional, cell-based. In outline: (§3)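 Follow-up (verification) assay in 96-well plates, run as the 384-well screen, in triplicate, at varying compound concentrations. Cells counted by Hoechst imaging, washed with PBS, then lysed in MeOH with BHT/TPP and isotope standards (d7-Chol, d7-7-DHC, 13C3-Des, 13C3-Lan). Sterols derivatised with PTAD for 20 min at RT and quantified by C18 UPLC-MS (SRM). Remaining sample silylated with BSTFA and run on GC-MS, quantified against d7-Chol.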

The target in data set [5] is T1, Delta(24)-sterol reductase (Mus musculus). Nature of the data set: Inhibition of DR24 in Dhcr7-deficient mouse Neuro2a cells assessed as increase in desmosterol levels at 100 nM by LC-MS/GC-MS analysis. The data set is classed as cell-based. In outline:
as §3

Data set [6] shares this target. The experiment in a line: Inhibition of DR24 in Dhcr7-deficient mouse Neuro2a cells assessed as increase in lanosterol levels at 100 nM by LC-MS/GC-MS analysis. It is filed as cell-based. In outline: as §3
The target of data set [7] is T2, Lanosterol 14-alpha demethylase (Mus musculus, UniProt Q8K0C4).
T2 sequence (Q8K0C4 whole entry): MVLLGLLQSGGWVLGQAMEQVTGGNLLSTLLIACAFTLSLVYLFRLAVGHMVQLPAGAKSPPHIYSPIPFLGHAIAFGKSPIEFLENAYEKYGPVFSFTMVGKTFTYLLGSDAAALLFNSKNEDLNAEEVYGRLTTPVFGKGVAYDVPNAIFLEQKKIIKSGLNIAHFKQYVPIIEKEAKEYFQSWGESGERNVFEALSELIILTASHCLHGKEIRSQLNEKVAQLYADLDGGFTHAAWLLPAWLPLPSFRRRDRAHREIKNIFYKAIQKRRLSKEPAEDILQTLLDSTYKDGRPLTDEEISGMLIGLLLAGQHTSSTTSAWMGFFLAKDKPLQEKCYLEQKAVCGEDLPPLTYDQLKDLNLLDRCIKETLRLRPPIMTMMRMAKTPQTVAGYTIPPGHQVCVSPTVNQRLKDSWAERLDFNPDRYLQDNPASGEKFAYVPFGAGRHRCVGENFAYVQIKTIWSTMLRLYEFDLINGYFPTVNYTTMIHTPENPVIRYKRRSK
Nature of the data set: Inhibition of 14 alpha demethylase in Dhcr7-deficient mouse Neuro2a cells assessed as decrease in 7-DHC levels at 1 uM by LC-MS/GC-MS analysis. It is filed as cell-based. In outline:
as §1

The target of data set [8] is T2, Lanosterol 14-alpha demethylase. Nature of the data set: Inhibition of 14 alpha demethylase in Dhcr7-deficient mouse Neuro2a cells assessed as decrease in desmosterol levels at 1 uM by LC-MS/GC-MS analysis. The data set is classed as cell-based. The gist of the method: as §1
Data set [9] has the same target. The experiment in a line: Inhibition of 14 alpha demethylase in Dhcr7-deficient mouse Neuro2a cells assessed as increase in lanosterol levels at 1 uM by LC-MS/GC-MS analysis. It is filed as cell-based. In outline:
as §1

For data set [10] the target is unchanged. Nature of the data set: Inhibition of 14 alpha demethylase in Dhcr7-deficient mouse Neuro2a cells assessed as increase in cholesterol levels at 1 uM by LC-MS/GC-MS analysis. The data set is classed as cell-based. In outline:
as §1

The nature of data set [11]: Antiproliferative activity against Dhcr7-deficient mouse Neuro2a cells at 500 nM. It is filed as cell-based. To be noted: n2a, 0.5 µM. In outline:
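Dhcr7-deficient Neuro2a cells treated with compound; proliferation followed by Hoechst nuclear staining and automated microscope imaging with cell counts per well.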

The target in data set [12] is 3-beta-hydroxysteroid-Delta(8),Delta(7)-isomerase (Homo sapiens) (UniProt Q15125). Nature of the data set: Inhibition of delta 8-7 isomerase in human SLOS fibroblasts assessed as decrease in 7-DHC levels at 10 nM after 5 days by LC-MS/GC-MS analysis. The gist of the method: as §2
Chain of 3-beta-hydroxysteroid-Delta(8),Delta(7)-isomerase (Homo sapiens) (Q15125 whole entry): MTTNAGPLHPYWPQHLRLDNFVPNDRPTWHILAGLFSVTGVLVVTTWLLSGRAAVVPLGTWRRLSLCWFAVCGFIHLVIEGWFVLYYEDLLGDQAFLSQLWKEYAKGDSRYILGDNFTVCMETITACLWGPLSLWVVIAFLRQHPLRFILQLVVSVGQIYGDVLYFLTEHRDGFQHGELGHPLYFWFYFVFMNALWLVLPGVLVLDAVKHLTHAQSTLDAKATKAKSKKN
A short description of data set [13]: Cytotoxicity against human SLOS fibroblasts at 5 uM after 5 days by Cell Titer assay. To be noted: fibroblast, 120 h. It is filed as cell-based.
The target of data set [14] is T3, 3-beta-hydroxysteroid-Delta(8),Delta(7)-isomerase (Mus musculus) (UniProt P70245).
T3 sequence (whole entry): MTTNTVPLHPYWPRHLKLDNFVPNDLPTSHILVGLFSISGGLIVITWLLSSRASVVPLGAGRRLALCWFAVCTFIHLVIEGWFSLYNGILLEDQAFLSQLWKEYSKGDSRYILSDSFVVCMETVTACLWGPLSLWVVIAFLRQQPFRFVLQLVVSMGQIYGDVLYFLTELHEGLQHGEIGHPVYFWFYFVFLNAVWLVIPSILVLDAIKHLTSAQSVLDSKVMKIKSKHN
The experiment in a line: Inhibition of delta 8-7 isomerase in Dhcr7-deficient mouse Neuro2a cells assessed as decrease in 7-DHC levels at 1 uM by LC-MS/GC-MS analysis. The data set is classed as cell-based. In outline: as §1

The test system of data set [15] is Fibroblast. Nature of the data set: Decrease in cholesterol levels in human SLOS fibroblasts at 10 nM after 5 days by LC-MS/GC-MS analysis. It is filed as functional, cell-based. The gist of the method:
as §2

Data set [16] has as its target T1, Delta(24)-sterol reductase (Mus musculus). The experiment in a line: Inhibition of C-24 reductase in Dhcr7-deficient mouse Neuro2a cells assessed as increase in desmosterol levels at 1 uM by LC-MS/GC-MS analysis. It is filed as cell-based. The gist of the method:
as §1

For data set [17] the target is unchanged. Nature of the data set: Inhibition of Dhcr24 in Dhcr7-deficient mouse Neuro2a cells assessed as increase in 7-dehydrodesmosterol levels at 1 uM by LC-MS/GC-MS analysis. The data set is classed as cell-based. In outline: as §1
Data set [18] addresses T4, Delta(24)-sterol reductase (Homo sapiens) (UniProt Q15392).
T4 sequence (whole entry): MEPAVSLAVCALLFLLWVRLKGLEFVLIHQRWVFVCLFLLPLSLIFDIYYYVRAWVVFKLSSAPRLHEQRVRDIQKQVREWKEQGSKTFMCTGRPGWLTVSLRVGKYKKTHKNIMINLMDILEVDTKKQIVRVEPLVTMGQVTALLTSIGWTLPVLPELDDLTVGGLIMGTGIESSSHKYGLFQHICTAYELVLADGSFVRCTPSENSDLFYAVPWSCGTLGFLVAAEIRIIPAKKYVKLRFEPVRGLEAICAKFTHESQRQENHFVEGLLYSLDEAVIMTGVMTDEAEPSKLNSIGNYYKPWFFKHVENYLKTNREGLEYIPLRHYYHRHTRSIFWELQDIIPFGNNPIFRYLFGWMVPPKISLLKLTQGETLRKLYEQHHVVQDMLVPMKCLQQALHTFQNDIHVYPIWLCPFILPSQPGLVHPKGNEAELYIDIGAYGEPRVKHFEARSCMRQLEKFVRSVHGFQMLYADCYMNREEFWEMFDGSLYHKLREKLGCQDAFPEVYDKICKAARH
Nature of the data set: Inhibition of DR24 in human SLOS fibroblasts assessed as decrease in 7-DHC levels at 10 nM after 5 days by LC-MS/GC-MS analysis. The gist of the method: as §2

The target of data set [19] is T4, Delta(24)-sterol reductase (Homo sapiens). The experiment in a line: Inhibition of DR24 in human SLOS fibroblasts assessed as decrease in 7-DHC levels at 100 nM after 5 days by LC-MS/GC-MS analysis. The gist of the method:
(§4)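 SLOS patient skin fibroblasts (passage 8–20; three different lines) grown in 96-well plates in delipidated serum with compound for 5 days. 7-DHC and cholesterol quantified by PTAD-derivatisation UPLC-MS with isotopic standards. Values expressed as percentage of 7-DHC in the same cells grown without compound.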

The target in data set [20] is 3-beta-hydroxysteroid-Delta(8),Delta(7)-isomerase (Homo sapiens) (UniProt Q15125). Nature of the data set: Inhibition of delta 8-7 isomerase in human SLOS fibroblasts assessed as decrease in 7-DHC levels at 100 nM after 5 days by LC-MS/GC-MS analysis. In outline:
as §4

The target in data set [21] is T1, Delta(24)-sterol reductase (Mus musculus). The experiment in a line: Inhibition of DR24 in mouse Neuro2a cells assessed as decrease in 7-DHC levels at 1 uM by LC-MS/GC-MS analysis. It is filed as cell-based. In outline: (§5)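 Control Neuro2a cells (10000/well, 0.5% FBS) on compound, 24 h. Hoechst cell count, then methanol lysis with labelled standards (d7-7-DHC, 13C3-desmosterol, 13C3-lanosterol), PTAD derivatization 20 min at RT, UPLC-MS SRM. GC-MS of silylated extract for further sterols.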

Data set [22] has as its target T3, 3-beta-hydroxysteroid-Delta(8),Delta(7)-isomerase (Mus musculus). The experiment in a line: Inhibition of delta 8-7 isomerase in mouse Neuro2a cells assessed as decrease in 7-DHC levels at 1 uM by LC-MS/GC-MS analysis. It is filed as cell-based. The gist of the method: as §5
Data set [23] has the same target. The experiment in a line: Inhibition of delta 8-7 isomerase in Dhcr7-deficient mouse Neuro2a cells assessed as increase in zymostenol levels at 1 uM by LC-MS/GC-MS analysis. The data set is classed as cell-based. The gist of the method: as §3
Data set [24] has the same target. The experiment in a line: Inhibition of delta 8-7 isomerase in Dhcr7-deficient mouse Neuro2a cells assessed as increase in zymosterol levels at 1 uM by LC-MS/GC-MS analysis. The data set is classed as cell-based. In outline:
as §3

Data set [25] has the same target. Nature of the data set: Inhibition of delta 8-7 isomerase in Dhcr7-deficient mouse Neuro2a cells assessed as decrease in cholesterol levels at 1 uM by LC-MS/GC-MS analysis. It is filed as cell-based. In outline: as §3

Consider `CC(=O)O[C@@]1(C(C)=O)CC[C@H]2[C@H]3C=C(C)C4=CC(=O)CC[C@]4(C)[C@H]3CC[C@@]21C`, for which the result in the data set on N2a [1] and in the data set on Fibroblast [2] was Active.

As for `CCC(COC(=O)c1cc(OC)c(OC)c(OC)c1)(c1ccccc1)N(C)C` (centres undefined), the inhibition entry in [3], in data set [5] and in data set [6] was “Active” each time. Further, in the data set with N2a [4], the result was inactive.

As to `Oc1c(Cl)cc(Cl)c2cccnc12` [CHLOROXINE], the “inhibition (INH)” value in [7], in [8], in data set [9] and in data set [10] was “Active” each time. Also, the Activity entry in data set [11] is recorded as “Toxic”.

For `Oc1c(Cl)cc(Cl)c(Cl)c1Cc1c(O)c(Cl)cc(Cl)c1Cl` [HEXACHLOROPHENE], the “inhibition (INH)” value in [7], in [8], in data set [9] and in data set [10] was “Active” throughout. Besides, in data set [11], the Activity result is on record as “Toxic”.

As for `COc1ccc2c(c1)OC(C)(C)[C@@H](c1ccccc1)[C@@H]2c1ccc(OCCN2CCCC2)cc1` [LEVORMELOXIFENE], the inhibition result in data set [12], in [14], in data set [3], in data set [16], in data set [17] and in data set [18] was “Active” throughout. Besides, in data set [13], the Activity result is listed as “Toxic”. The result with Fibroblast [15] was inactive.

As for `CN(C)CCOc1ccc(/C(=C(/CCCl)c2ccccc2)c2ccccc2)cc1` [TOREMIFENE], the inhibition entry in data set [19], in data set [14], in data set [3], in [20], in [21] and in data set [23] was “Active” each time. The inhibition result in [24] and in data set [25] was “Active” throughout. Besides, the Activity result in [13] is reported as “Toxic”. The “Activity (decrease in 7-DHC levels)” value in data set [22] was “Active”.
